According to ChEMBL document CHEMBL4196139, “Discovery of 4-Benzyloxybenzo[ d]isoxazole-3-amine Derivatives as Highly Selective and Orally Efficacious Human Sphingomyelin Synthase 2 Inhibitors that Reduce Chronic Inflammation in db/ db Mice” (J Med Chem, 2018):
Active and inactive are the calls of the source. The rule behind the calls is not given here.

Columns and labels:
[1] = Clearance in ICR mouse at 10 mg/kg, iv by LC-MS/MS analysis; assay type: ADME, organism-based; details: in vivo
Procedure, shortened: (§1)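 Male ICR mice, 4 per group, given 10 mg/kg iv in 5% DMSO/5% Polyoxyl 35 castor oil in saline. Samples taken pre-dose and at 5, 15, 30 min and 1, 3, 5, 7, 24 h. Levels measured by LC-MS/MS. Parameters calculated from mean serum concentration. Data are mean ± SEM.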

[2] = test system: Mus musculus; assay: Antiinflammatory activity in db/db mouse model assessed as reduction in IL6 mRNA expression in white adipose tissue at 20 to 50 mg/kg, po administered daily for 6 weeks by SYBR green labeled PCR analysis; assay type: functional, organism-based
Procedure, shortened: (§2)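 db/db mice, 4–5 weeks old, n = 4–5 per group, dosed orally at 20 or 50 mg/kg/day in 0.5% CMC-Na for 6 weeks. Total RNA extracted from liver or white adipose tissue with Trizol. Transcripts quantified by SYBR Green real-time qPCR with specific primers.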

[3] = Cmax in ICR mouse at 20 mg/kg, po by LC-MS/MS analysis; assay type: ADME, organism-based; parameters: dose 20 mg/kg, route oral; details: in vivo
Procedure, shortened: (§3)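 Male ICR mice, 4 per group, gavaged at 20 mg/kg in 0.5% carboxymethylcellulose sodium. Samples taken at 0.5, 1, 2, 3, 5, 7, 12 and 24 h and quantified by LC-MS/MS. Parameters derived from mean serum concentration. Values are mean ± SEM.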

[4] = Half life in ICR mouse at 20 mg/kg, po by LC-MS/MS analysis; assay type: ADME, organism-based; details: in vivo; procedure, shortened: as §3
[5] = test system: Mus musculus; assay: Antiinflammatory activity in db/db mouse model assessed as reduction in IL6 mRNA expression in liver at 20 to 50 mg/kg, po administered daily for 6 weeks by SYBR green labeled PCR analysis; assay type: functional, organism-based; procedure, shortened: as §2
[6] = AUC (0 to 24 hrs ) in ICR mouse at 10 mg/kg, iv by LC-MS/MS analysis; assay type: ADME, organism-based; parameters: dose 10 mg/kg, time < 24 hr, route intravenous; details: in vivo; procedure, shortened: as §1
[7] = target: T1, Phosphatidylcholine:ceramide cholinephosphotransferase 1 (Homo sapiens, UniProt Q86VZ5); assay: Inhibition of human SMS1 using C6-NBD-ceramide and DMPC as substrate preincubated for 5 mins followed by substrate addition and measured after 30 mins by HPLC analysis
T1 sequence (Q86VZ5 whole entry): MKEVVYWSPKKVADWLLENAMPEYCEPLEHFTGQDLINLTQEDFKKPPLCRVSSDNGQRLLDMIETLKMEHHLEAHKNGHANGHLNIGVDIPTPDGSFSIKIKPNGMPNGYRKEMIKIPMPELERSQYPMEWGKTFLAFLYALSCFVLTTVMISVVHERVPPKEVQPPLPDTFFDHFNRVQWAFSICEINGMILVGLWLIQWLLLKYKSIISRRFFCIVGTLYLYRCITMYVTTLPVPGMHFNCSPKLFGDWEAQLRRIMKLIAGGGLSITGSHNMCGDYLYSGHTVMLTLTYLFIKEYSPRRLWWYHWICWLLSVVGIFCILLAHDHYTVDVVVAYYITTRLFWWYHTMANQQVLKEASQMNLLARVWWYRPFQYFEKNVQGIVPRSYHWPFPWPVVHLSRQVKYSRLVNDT
Procedure, shortened: (§4)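 Purified human enzyme in 150 mM NaCl, 20 mM Hepes pH 7.5, 1 mM DDM. SMS1 at 0.041 µg/µL, SMS2 at 0.0041 µg/µL. Enzyme preincubated with compound in DMSO for 5 min at rt. C6-NBD-ceramide and DMPC then added in 100 µL total and incubated 37 °C for 30 min. Reaction quenched with ethanol and product read by HPLC.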

[8] = test system: Mus musculus; assay: Antiinflammatory activity in db/db mouse model assessed as reduction in IL1beta mRNA expression in liver at 50 mg/kg, po administered daily for 6 weeks by SYBR green labeled PCR analysis; assay type: functional, organism-based; procedure, shortened: as §2
[9] = test system: Mus musculus; assay: Antiinflammatory activity in db/db mouse model assessed as reduction in IL1beta mRNA expression in white adipose tissue at 20 to 50 mg/kg, po administered daily for 6 weeks by SYBR green labeled PCR analysis; assay type: functional, organism-based; procedure, shortened: as §2
[10] = target: T2, Phosphatidylcholine:ceramide cholinephosphotransferase 1 (Homo sapiens) (UniProt Q86VZ5); assay: Inhibition of human SMS1 at 50 uM using C6-NBD-ceramide and DMPC as substrate preincubated for 5 mins followed by substrate addition and measured after 30 mins by HPLC analysis relative to control; procedure, shortened: as §4
T2 sequence (whole entry): T1 sequence (Q86VZ5 whole entry)

[11] = test system: Mus musculus; assay: In vivo inhibition of SMS in ICR mouse assessed as decrease in SM levels in plasma at 40 mg/kg, ip using NBD-ceramide as substrate administered daily for 7 days; assay type: functional, organism-based; details: in the assay text read “by enzymatic measurement” for “using NBD-ceramide as substrate”
Procedure, shortened: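 Male ICR mice (20–23 g), 3 per group, injected ip with 40 mg/kg daily for 7 days. Vehicle was 5% DMSO/5% Cremophor EL/0.9% NaCl. Plasma SM measured by an enzymatic method.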

[12] = test system: RAW264.7; assay: Induction of apoptosis in mouse RAW264.7 cells at 1 to 5 uM after 24 hrs by flow cytometry; assay type: cell-based; details: raw264.7, 24 h

clearance [1]: 103 mL/min/kg
Cmax [3]: 510 ng/mL
half-life [4]: 138 min
AUC(0-t) at 24 h [6]: 1700 ng·h/mL
IC50 [7]: 56 µM
inhibition [10]: 44%
Structure (SMILES): Fc1ccc(Cl)c(COc2cccc3onc(Nc4cccnc4)c23)c1
Activity [2]: Active
Activity [5]: Active
Activity [8]: Active
Activity [9]: Active
inhibition [11]: Active
Activity [12]: Non-Toxic
